Positions count from the first letter of the chain named. Calls of active or inactive are those of the source. Unless noted, the calls are words filed in the database; no cut-off is given here.
Tests used:
[1] = test system: Liver; assay: Ratio of AUClast in liver to AUClast in plasma in C57BL/6 mouse at 50 mg/kg, ip; assay type: ADME, organism-based; design: dose 50 mg/kg, route intraperitoneal; settings: other tissue
In short: (§1)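 Male C57BL/6 mice, 18−26 g, given a single ip dose of 50 mpk in 20% PEG 400 + 80% (20% HP-β-CD). Plasma, brain and liver were sampled, and brain and liver were homogenized in 3 volumes of PBS pH 7.4 (dilution factor 4). Analysis was by LC−MS/MS. Mean profiles N = 3.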

[2] = target: T1, Lysosomal acid glucosylceramidase (Homo sapiens, UniProt P04062); assay: (§2) Binding affinity to NT-647 labeled glucocerebrosidase by microscale thermophoretic analysis; settings: read-out: Kd(app)
T1 sequence (P04062 whole entry): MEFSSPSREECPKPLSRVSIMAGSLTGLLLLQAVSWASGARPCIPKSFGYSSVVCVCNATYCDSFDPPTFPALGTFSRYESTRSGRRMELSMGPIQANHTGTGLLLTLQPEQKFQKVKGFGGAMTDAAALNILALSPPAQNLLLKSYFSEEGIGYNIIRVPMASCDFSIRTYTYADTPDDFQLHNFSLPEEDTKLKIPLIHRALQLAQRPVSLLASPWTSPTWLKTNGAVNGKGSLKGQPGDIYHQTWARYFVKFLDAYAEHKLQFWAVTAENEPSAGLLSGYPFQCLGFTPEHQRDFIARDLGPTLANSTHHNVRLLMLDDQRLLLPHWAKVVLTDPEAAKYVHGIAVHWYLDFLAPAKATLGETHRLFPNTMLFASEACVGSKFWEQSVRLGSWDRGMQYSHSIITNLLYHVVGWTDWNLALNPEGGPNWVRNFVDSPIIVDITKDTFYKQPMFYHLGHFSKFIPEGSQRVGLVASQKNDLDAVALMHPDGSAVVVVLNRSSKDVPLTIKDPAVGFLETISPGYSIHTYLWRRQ
In short: (§3)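 NT-647-labeled glucocerebrosidase at ~20 nM in 50 mM phosphate pH 7.2, 0.05% Tween-20. It was mixed 1:1 with a 16-point DMSO dilution series and incubated 15 min at room temperature before capillary microscale thermophoresis. Apparent K_d was taken from the dose-dependent fluorescence change.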

[3] = target: T2, Lysosomal acid glucosylceramidase (Homo sapiens) (UniProt P04062); assay: as §2; in short: as §3
T2 sequence (whole entry): T1 sequence (P04062 whole entry)

[4] = test system: Plasma; assay: Cmax in C57BL/6 mouse plasma at 50 mg/kg, ip; assay type: ADME, organism-based; design: dose 50 mg/kg, route intraperitoneal; settings: in vivo; in short: as §1
[5] = test system: Liver; assay: AUC (infinity) in C57BL/6 mouse liver at 50 mg/kg, ip; assay type: ADME, organism-based; design: time infinity, dose 50 mg/kg, route intraperitoneal; settings: in vivo; in short: as §1
[6] = species: Homo sapiens; assay: Activation of Glucocerebrosidase N370S/N370S mutant translocation to lysosome in Gaucher patient dermal fibroblasts at 5 uM incubated for 6 days by LAMP2 co-localization-based laser scanning confocal microscopic analysis relative to vehicle-treated control
[7] = test system: Liver; assay: Half life in C57BL/6 mouse liver at 50 mg/kg, ip; assay type: ADME, organism-based; design: dose 50 mg/kg, route intraperitoneal; settings: in vivo; in short: as §1
[8] = test system: Brain; assay: AUC (infinity) in C57BL/6 mouse brain at 50 mg/kg, ip; assay type: ADME, organism-based; design: dose 50 mg/kg, route intraperitoneal, time infinity; settings: in vivo; in short: as §1
[9] = test system: T3, Lysosomal acid glucosylceramidase (Homo sapiens), P04062 [N409S]; assay: Activation of glucocerebrosidase N370S mutant using C12-BODIPY-GlcCer as substrate assessed as half-maximal activation concentration incubated for 5 mins prior to substrate addition measured after 30 to 45 mins by HPLC analysis
T3 sequence (whole entry): T1 sequence (P04062 whole entry) with N409S
In short: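 N370S/N370S patient spleen homogenate at 140 μg/well. Compound was tested at 9 concentrations, 1:2 dilutions from 50 μM. Substrate was 2 mM 4MU-Glc or the C12-BODIPY substrate at 25 μM; other conditions as the plate assay. Stopped reactions were separated on C18 HPLC with fluorescence detection: 4MU at 365/440 nm, C12-BODIPY-Cer at 506/540 nm.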

[10] = target: Lysosomal alpha-glucosidase (Homo sapiens) (UniProt P10253); assay: Activation of alpha-glucosidase using 4-MU-alpha-glucose as substrate
[11] = test system: Brain; assay: Half life in C57BL/6 mouse brain at 50 mg/kg, ip; assay type: ADME, organism-based; design: dose 50 mg/kg, route intraperitoneal; settings: in vivo; in short: as §1
[12] = Cytotoxicity against human dermal fibroblasts expressing wild type GCase at 5 uM after 6 days; assay type: cell-based; settings: fibroblast, 144 h
In short: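 Fibroblasts of the stated genotype were seeded at 5000 cells/well. After 1 day they were switched to OPTI-MEM with 5% FBS and treated 6 days with compound. Viability was read by CellTiter-Glo luminescence on a parallel plate.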

[13] = test system: T3, Lysosomal acid glucosylceramidase (Homo sapiens), P04062 [N409S]; assay: Activation of Glucocerebrosidase N370S/N370S mutant translocation to lysosome in Gaucher patient dermal fibroblasts incubated for 6 days by LAMP2 colocalization-based laser scanning confocal microscopic analysis relative to vehicle-treated control
In short: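 N370S/N370S Gaucher dermal fibroblasts were treated 6 days at 1, 5 or 25 μM, with DMSO vehicle control. Cells were fixed in 3% paraformaldehyde, permeabilized with Triton-X and stained with anti-GCase R386 (Alexa555), anti-LAMP-2 (Alexa488) and DAPI. Confocal imaging used constant laser settings, scoring GCase/LAMP-2 colocalization.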

[14] = test system: Liver; assay: Cmax in C57BL/6 mouse liver at 50 mg/kg, ip; assay type: ADME, organism-based; design: dose 50 mg/kg, route intraperitoneal; settings: in vivo; in short: as §1
[15] = test system: T3, Lysosomal acid glucosylceramidase (Homo sapiens), P04062 [N409S]; assay: Activation of wild type glucocerebrosidase translocation to lysosome in human dermal fibroblast isolated from N370S carrier incubated for 6 days by LAMP2 co-localization-based laser scanning confocal microscopic analysis relative to vehicle-treated control
[16] = test system: Caco-2; assay: Apparent permeability of the compound from apical to basal side of human Caco2 cells after 2 hrs; assay type: ADME, cell-based; settings: caco-2, 2 h
In short: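 Caco-2 monolayers were grown 3 weeks, with integrity checked by Lucifer yellow. Compound was added apically (pH 6.5 HBSS/HEPES/glucose buffer) or basolaterally (pH 7.4) and incubated 2 h. Transfer was quantified by LC−MS/MS and expressed as P_app. Efflux ratio is P_app B→A over A→B.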

[17] = test system: Liver; assay: Tmax in C57BL/6 mouse liver at 50 mg/kg, ip; assay type: ADME, organism-based; design: dose 50 mg/kg, route intraperitoneal; settings: in vivo; in short: as §1
[18] = test system: Liver; assay: AUClast in C57BL/6 mouse liver at 50 mg/kg, ip; assay type: ADME, organism-based; design: time 0 - last, dose 50 mg/kg, route intraperitoneal; settings: in vivo; in short: as §1
[19] = Ratio of AUClast in brain to AUClast in plasma in C57BL/6 mouse at 50 mg/kg, ip; assay type: ADME, organism-based; design: dose 50 mg/kg, route intraperitoneal; in short: as §1
[20] = test system: Brain; assay: Cmax in C57BL/6 mouse brain at 50 mg/kg, ip; assay type: ADME, organism-based; design: dose 50 mg/kg, route intraperitoneal; settings: in vivo; in short: as §1

Ratio AUC [1]: 12512% | Kd [2]: 9 µM | Activity [3]: Dose-dependent effect | Cmax [4]: 1030 nM | AUC [5]: 105000 ng·h/mL | Activity [6]: Active | t1/2 [7]: 28.9 h | AUC [8]: 1390 ng·h/mL | Activity [9]: inactive | Activity [10]: inactive | t1/2 [11]: 18.2 h | Activity [13]: Active | Cmax [14]: 17300 nM | Activity [15]: Active | Papp [16]: 6 ×10⁻⁶ cm/s | Tmax [17]: 0.25 h | AUClast [18]: 54300 ng·h/mL | Ratio AUC [19]: 290% | Cmax [20]: 2760 nM
Structure (SMILES): C#Cc1ccc(NC(=O)c2cnn3c(C)cc(C)nc23)cc1
Activity [12]: Non-toxic

Reference: ChEMBL document CHEMBL2169863, “Discovery, structure-activity relationship, and biological evaluation of noninhibitory small molecule chaperones of glucocerebrosidase” (J Med Chem, 2012)
